{"source": "ChEMBL document CHEMBL1149071", "about": "“Lignans from the wood of Abies pinsapo” (J Nat Prod, 1994)", "format_in_all_cases": "functional, organism-based", "key": {"[1]": {"system": "Vesicular stomatitis virus", "experiment": "Antiviral activity against VSV at 40 ug/ml"}, "Penicillium": {"system": "Penicillium", "experiment": "Antifungal ativity against Penicillium", "summary_of_the_method": "(§1)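 Disk diffusion on brain-heart agar plates inoculated with 0.1 ml of 8 h-old fungal cultures grown in CM medium (1% glucose, 0.5% yeast extract, 0.5% malt extract). 5-mm paper disks carrying 1 mg of sample were applied. Plates were held 2 h at 4° for diffusion, then incubated at 28°. Growth-inhibition halo (mm) was read at 18 h.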"}, "Human alphaherpesvirus 1": {"system": "Human alphaherpesvirus 1", "experiment": "Antiviral activity against HSV1 at 40 ug/ml"}, "Aspergillus niger": {"system": "Aspergillus niger", "experiment": "Antifungal ativity against Aspergillus niger CECT 2089", "summary_of_the_method": "as §1"}}, "note": "Active and inactive are the calls of the source. No cut-off for these calls is given here."}
{"smiles": "COc1cc(C[C@H]2COC(O)[C@@H]2Cc2ccc(O)c(OC)c2)ccc1O", "note": "(some centres undefined)", "values": [{"measurement": "Activity", "setting": "[1]", "value": "inactive"}, {"measurement": "Growth-inhibition halo", "setting": "Penicillium", "value": "inactive"}, {"measurement": "Activity", "setting": "Human alphaherpesvirus 1", "value": "inactive"}, {"measurement": "Activity", "setting": "Aspergillus niger", "value": "inactive"}]}
{"smiles": "COc1cc(C[C@H]2[C@H](OC(C)=O)OC[C@@H]2[C@H](OC(C)=O)c2ccc(OC(C)=O)c(OC)c2)ccc1OC(C)=O", "values": [{"measurement": "Activity", "setting": "[1]", "value": "inactive"}, {"measurement": "Activity", "setting": "Human alphaherpesvirus 1", "value": "inactive"}]}
{"smiles": "COc1cc(C[C@H](COC(C)=O)Oc2ccc(C[C@@H]3[C@@H](Cc4ccc(OC(C)=O)c(OC)c4)CO[C@H]3OC(C)=O)cc2OC)ccc1OC(C)=O", "values": [{"measurement": "Activity", "setting": "[1]", "value": "inactive"}, {"measurement": "Activity", "setting": "Human alphaherpesvirus 1", "value": "inactive"}]}
{"smiles": "COc1cc(C[C@H](CO)Oc2ccc(C[C@H]3C(=O)OC[C@@H]3Cc3ccc(O)c(OC)c3)cc2OC)ccc1O", "values": [{"measurement": "Growth-inhibition halo", "setting": "Penicillium", "value": "inactive"}, {"measurement": "Activity", "setting": "Aspergillus niger", "value": "inactive"}]}
{"smiles": "COc1cc(C[C@H]2[C@H](OC(C)=O)O[C@H](c3ccc(OC(C)=O)c(OC)c3)[C@H]2COC(C)=O)ccc1OC(C)=O", "values": [{"measurement": "Activity", "setting": "[1]", "value": "inactive"}, {"measurement": "Activity", "setting": "Human alphaherpesvirus 1", "value": "inactive"}]}
{"smiles": "COc1cc(C[C@H]2CO[C@H](c3ccc(O)c(OC)c3)[C@H]2CO)ccc1O", "values": [{"measurement": "Activity", "setting": "[1]", "value": "inactive"}, {"measurement": "Growth-inhibition halo", "setting": "Penicillium", "value": "inactive"}, {"measurement": "Activity", "setting": "Human alphaherpesvirus 1", "value": "inactive"}, {"measurement": "Activity", "setting": "Aspergillus niger", "value": "inactive"}]}
{"smiles": "COc1cc(C[C@H]2COC(=O)[C@@H]2Cc2ccc(O)c(OC)c2)ccc1O", "values": [{"measurement": "Activity", "setting": "[1]", "value": "inactive"}, {"measurement": "Growth-inhibition halo", "setting": "Penicillium", "value": "inactive"}, {"measurement": "Activity", "setting": "Human alphaherpesvirus 1", "value": "inactive"}, {"measurement": "Activity", "setting": "Aspergillus niger", "value": "inactive"}]}
{"smiles": "COc1cc([C@H]2OC[C@H]([C@H](OC(C)=O)c3ccc(OC(C)=O)c(OC)c3)[C@@H]2COC(C)=O)ccc1OC(C)=O", "values": [{"measurement": "Activity", "setting": "[1]", "value": "inactive"}, {"measurement": "Activity", "setting": "Human alphaherpesvirus 1", "value": "inactive"}]}
{"smiles": "COc1cc([C@H]2OC[C@H]([C@@H](OC(C)=O)c3ccc(OC(C)=O)c(OC)c3)[C@@H]2COC(C)=O)ccc1OC(C)=O", "values": [{"measurement": "Activity", "setting": "[1]", "value": "inactive"}, {"measurement": "Activity", "setting": "Human alphaherpesvirus 1", "value": "inactive"}]}
